Measurements reported in ChEMBL document CHEMBL3232734, “Nitric oxide (NO) releasing poly ADP-ribose polymerase 1 (PARP-1) inhibitors targeted to glutathione S-transferase P1-overexpressing cancer cells” (J Med Chem, 2014).
Activity calls are given as the source filed them. No cut-off for these calls is given here.

How the values were obtained:
[1] = test system: Mus musculus; test: Systemic toxicity in NCr nu/nu athymic mouse xenografted with human A549 cells assessed as body weight at 92 umol/kg, iv administered two times a week for 4 weeks (reference value: 25.0 +/-0.78 gms); assay type: organism-based; details: in vivo, 672 h
[2] = test system: NCI-H1703; test: Induction of apoptosis in human NCI-H1703 cells assessed as cleaved caspase-7 level at 5 to 25 uM by immunoblot analysis; assay type: functional, cell-based; details: 5 to […] uM
[3] = test system: A549; test: Retention time of the compound in human A549 cells treated with 2-(2,4-dinitrophenoxy)-1-(4-(2-fluoro-5-((4-oxo-3,4-dihydrophthalazin-1-yl)methyl)benzoyl)piperazin-1-yl)diazene oxide at 10 uM by LC/MS/MS analysis; assay type: ADME, cell-based; details: a549, 10 µM
Method in brief: (§1)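 A549 cells plated in flasks overnight at 37 °C, then treated with 10 μM compound for varying times. Lysed by scraping in 10 mM HCl/acetonitrile, 5% sulfosalicylic acid added, centrifuged at 12000g for 15 min, filtered. Analyzed on a C18 column, 0.2 mL/min, H2O/acetonitrile/0.1% formic acid gradient, by Q-TOF LC/MS/MS in positive mode; extracted ion chromatograms at [M+H]+.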

[4] = target: T1, Poly [ADP-ribose] polymerase 1 (Homo sapiens, UniProt P09874); test: Inhibition of PARP-1 (unknown origin) assessed as incorporation of biotinylated poly ADP-ribose onto histone proteins by colorimetric analysis
T1 sequence (P09874 whole entry): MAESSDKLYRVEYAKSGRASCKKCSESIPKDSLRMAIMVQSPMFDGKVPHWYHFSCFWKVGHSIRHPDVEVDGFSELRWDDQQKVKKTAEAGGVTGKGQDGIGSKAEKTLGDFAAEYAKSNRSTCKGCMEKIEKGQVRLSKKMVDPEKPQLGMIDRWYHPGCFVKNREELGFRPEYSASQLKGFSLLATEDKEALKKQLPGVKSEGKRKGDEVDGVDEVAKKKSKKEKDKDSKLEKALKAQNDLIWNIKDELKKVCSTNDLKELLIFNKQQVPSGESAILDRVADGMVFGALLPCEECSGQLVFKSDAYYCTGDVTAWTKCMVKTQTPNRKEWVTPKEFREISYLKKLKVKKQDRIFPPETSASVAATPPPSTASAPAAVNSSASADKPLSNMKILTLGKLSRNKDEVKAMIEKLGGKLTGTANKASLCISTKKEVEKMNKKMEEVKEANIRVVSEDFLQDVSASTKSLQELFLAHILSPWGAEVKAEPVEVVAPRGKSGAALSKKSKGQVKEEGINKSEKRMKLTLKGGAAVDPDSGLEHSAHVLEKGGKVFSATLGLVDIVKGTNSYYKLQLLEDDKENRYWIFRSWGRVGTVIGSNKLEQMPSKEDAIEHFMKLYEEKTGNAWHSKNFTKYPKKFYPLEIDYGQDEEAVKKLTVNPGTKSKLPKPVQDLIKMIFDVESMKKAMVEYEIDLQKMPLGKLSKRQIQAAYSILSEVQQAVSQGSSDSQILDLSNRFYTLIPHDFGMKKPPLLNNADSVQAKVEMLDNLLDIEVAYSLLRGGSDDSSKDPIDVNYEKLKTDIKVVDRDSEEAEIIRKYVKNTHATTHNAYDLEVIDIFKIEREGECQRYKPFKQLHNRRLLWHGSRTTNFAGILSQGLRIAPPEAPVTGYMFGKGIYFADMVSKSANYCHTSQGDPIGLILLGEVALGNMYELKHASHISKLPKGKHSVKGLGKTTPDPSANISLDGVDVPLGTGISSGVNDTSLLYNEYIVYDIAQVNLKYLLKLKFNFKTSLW

[5] = test system: A549; test: Anticancer activity against human A549 cells xenografted in NCr nu/nu athymic mouse assessed as reduction of tumor growth at 92 umol/kg, iv administered two times a week for 4 weeks; assay type: functional, organism-based
Method in brief: (§2)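 A549 cells (RPMI 1640 + 10% FBS, ≤4 passages) harvested at 70–80% confluence, 5 × 10^6 cells in PBS implanted s.c.; at ~3 mm × 3 mm tumors, mice randomized into groups of 12. Tail-vein injection at 92 μmol/kg in 20 μL DMSO, twice weekly for 4 weeks; saline or DMSO controls. Tumors caliper-measured twice weekly, volume = π/2 × L × W². Tumors resected at end, frozen, extracted for metabolite analysis by LC/MS.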

[6] = test system: Tumour; test: Drug uptake in tumor of NCr nu/nu athymic mouse xenografted with human A549 cells at 92 umol/kg, iv administered two times a week for 4 weeks; assay type: ADME, organism-based, Neoplasm; details: in vivo, 672 h; method in brief: as §2
[7] = test system: Tumour; test: Drug metabolism in tumor of NCr nu/nu athymic mouse xenografted with human A549 cells assessed as metabolite formation at 92 umol/kg, iv administered two times a week for 4 weeks; assay type: ADME, organism-based, Neoplasm; details: in vivo, 672 h; method in brief: as §2
[8] = Prodrug activation assessed as GSH reactivity in aqueous phosphate buffer at pH 7.4 by UV-Visible spectrophotometer analysis; assay type: physicochemical
Method in brief: (§3)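 UV–vis kinetics at 37 °C in 0.1 M phosphate buffer, pH 7.4, with 50 μM DTPA and 4 mM GSH, with or without 40 nM recombinant GSTP1 or GSTA1. Substrate (typically 10 μM) added after thermal equilibration. Ratios are k with enzyme over k with GSH alone.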

[9] = target: T1, Poly [ADP-ribose] polymerase 1; test: Inhibition of PARP-1 (unknown origin) assessed as incorporation of biotinylated poly ADP-ribose onto histone proteins measured without activation by GSH by colorimetric analysis
Method in brief: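 Colorimetric PARP assay kit measuring biotinylated poly(ADP-ribose) incorporation onto histones, run per the manufacturer's protocol. Absorbance read at 450 nm. Inhibitor tested over 0.01 nM–1 μM, prodrug given without GSH activation. At least three experiments, each at least in triplicate.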

[10] = In vitro antiproliferative activity against human NCI-H1568 cells assessed as inhibition of cell proliferation after 72 hrs by MTT assay; assay type: functional, cell-based; details: NCI-H1568, 72 h
[11] = test system: NCI-H1703; test: In vitro antiproliferative activity against human NCI-H1703 cells assessed as inhibition of cell proliferation after 72 hrs by MTT assay; assay type: functional, cell-based; details: NCI-H1703, 72 h
[12] = In vitro antiproliferative activity against human H441 cells assessed as inhibition of cell proliferation after 72 hrs by MTT assay; assay type: functional, cell-based; details: NCI-H441, 72 h
[13] = test system: NCI-H1693; test: In vitro antiproliferative activity against human NCI-H1693 cells assessed as inhibition of cell proliferation after 72 hrs by MTT assay; assay type: functional, cell-based; details: NCI-H1693, 72 h
[14] = test system: NCI-H2122; test: In vitro antiproliferative activity against human NCI-H2122 cells assessed as inhibition of cell proliferation after 72 hrs by MTT assay; assay type: functional, cell-based; details: NCI-H2122, 72 h
[15] = test system: NCI-H322M; test: In vitro antiproliferative activity against human NCI-H322M cells assessed as inhibition of cell proliferation after 72 hrs by MTT assay; assay type: functional, cell-based
[16] = In vitro antiproliferative activity against human H23 cells assessed as inhibition of cell proliferation after 72 hrs by MTT assay; assay type: functional, cell-based; details: NCI-H23, 72 h
[17] = test system: NCI-H2030; test: In vitro antiproliferative activity against human NCI-H2030 cells assessed as inhibition of cell proliferation after 72 hrs by MTT assay; assay type: functional, cell-based; details: NCI-H2030, 72 h
[18] = In vitro antiproliferative activity against human NCI-H1944 cells assessed as inhibition of cell proliferation after 72 hrs by MTT assay; assay type: functional, cell-based; details: NCI-H1944, 72 h
[19] = test system: NCI-H1792; test: In vitro antiproliferative activity against human NCI-H1792 cells assessed as inhibition of cell proliferation after 72 hrs by MTT assay; assay type: functional, cell-based; details: NCI-H1792, 72 h
[20] = test system: A549; test: In vitro antiproliferative activity against human A549 cells assessed as inhibition of cell proliferation after 72 hrs by MTT assay; assay type: functional, cell-based; details: A549, 72 h
[21] = In vitro antiproliferative activity against human NCI-H2023 cells assessed as inhibition of cell proliferation after 72 hrs by MTT assay; assay type: functional, cell-based; details: NCI-H2023, 72 h
[22] = In vitro antiproliferative activity against human H460 cells assessed as inhibition of cell proliferation after 72 hrs by MTT assay; assay type: functional, cell-based; details: NCI-H460, 72 h
[23] = test system: NCI-H1703; test: Increase in intracellular nitric oxide release in human NCI-H1703 cells at 10 uM after 30 mins by DAF-FM dye based luminescence spectrometer analysis; assay type: functional, cell-based
[24] = test system: NCI-H1703; test: Increase in intracellular reactive oxygen/nitrogen species in human NCI-H1703 cells at 10 uM after 60 mins by DCF-DA dye based luminescence spectrometer analysis; assay type: functional, cell-based
Method in brief: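 Cells in six-well plates (6 × 10^5/well) loaded with 5 μM DCF-DA in HBSS, 30 min at 37 °C, 5% CO2, then rinsed. Fresh HBSS with compound (10 μM) or DMSO control added. After 60 min cells scraped into HBSS; DCF fluorescence read at ex 488 / em 530 nm. At least three experiments, each at least in triplicate.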

[25] = test system: NCI-H1703; test: Induction of DNA strand break damage in human NCI-H1703 cells at 5 uM after 24 hrs by comet assay; assay type: functional, cell-based
[26] = test system: A549; test: Retention time of the compound in human A549 cells at 10 uM by LC/MS/MS analysis; assay type: ADME, cell-based; details: a549, 10 µM; method in brief: as §1
[27] = target: Glutathione S-transferase P (Homo sapiens, UniProt P09211); test: Ratio of prodrug activation in presence of GSH and recombinant GSTP1 (unknown origin) to prodrug activation in presence of GSH by UV-Visible spectrophotometry
Sequence of Glutathione S-transferase P (P09211 whole entry): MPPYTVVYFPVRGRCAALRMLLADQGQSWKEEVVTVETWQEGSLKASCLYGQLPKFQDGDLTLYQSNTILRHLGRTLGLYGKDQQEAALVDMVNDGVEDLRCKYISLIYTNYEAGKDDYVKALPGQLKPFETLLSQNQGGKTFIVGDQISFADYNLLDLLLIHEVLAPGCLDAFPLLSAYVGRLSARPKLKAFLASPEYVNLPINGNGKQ
Method in brief: as §3, with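 “equilibration. Absorbance followed at 302 nm; first-order rate from an exponential fit.” for “equilibration.”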

[28] = target: T2, Glutathione S-transferase A1 (Homo sapiens, UniProt P08263); test: Ratio of prodrug activation in presence of GSH and recombinant GSTA1 (unknown origin) to prodrug activation in presence of GSH by UV-Visible spectrophotometry
T2 sequence (P08263 whole entry): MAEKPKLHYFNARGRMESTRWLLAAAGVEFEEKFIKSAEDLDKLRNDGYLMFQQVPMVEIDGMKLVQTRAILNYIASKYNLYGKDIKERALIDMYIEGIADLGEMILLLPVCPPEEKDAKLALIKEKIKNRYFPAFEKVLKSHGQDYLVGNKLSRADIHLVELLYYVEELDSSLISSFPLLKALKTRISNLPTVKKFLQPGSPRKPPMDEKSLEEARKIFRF
Method in brief: as §3, with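 “equilibration. Absorbance followed at 302 nm; first-order rate from an exponential fit.” for “equilibration.”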

[29] = test system: NCI-H1355; test: In vitro antiproliferative activity against human NCI-H1355 cells assessed as inhibition of cell proliferation after 72 hrs by MTT assay; assay type: functional, cell-based; details: NCI-H1355, 72 h

## O=C(c1cc(Cc2n[nH]c(=O)c3ccccc23)ccc1F)N1CCN(C(=O)C2CC2)CC1 [OLAPARIB]
[1]
  Activity: 25.6 g
[2]
  Activity: inactive

## O=C(c1cc(Cc2n[nH]c(=O)c3ccccc23)ccc1F)N1CCNCC1
[3]
  Retention_time: 11.9 min
[4]
  IC50: 0.0069 µM

## O=C(c1cc(Cc2n[nH]c(=O)c3ccccc23)ccc1F)N1CCN(/[N+]([O-])=N/Oc2ccc([N+](=O)[O-])cc2[N+](=O)[O-])CC1
[5]
  growth inhibition (GI): Active
[1]
  Activity: 27.7 g
[6]
  Drug uptake: Active
[7]
  Drug metabolism: metabolite_detected
[8]
  t1/2: 11.6 min
[9]
  IC50: 0.058 µM
[10]
  IC50: 3 µM
[11]
  IC50: 4.3 µM
[12]
  IC50: 4.5 µM
[13]
  IC50: 5.4 µM
[14]
  IC50: 7.5 µM
[15]
  IC50: 7.9 µM
[16]
  IC50: 8.4 µM
[17]
  IC50: 9.2 µM
[18]
  IC50: 10.5 µM
[19]
  IC50: 12.7 µM
[20]
  IC50: 13.5 µM
[21]
  IC50: 15 µM
[22]
  IC50: 16.4 µM
[23]
  Activity: Active
[24]
  Activity: Active
[25]
  Activity: Active
[2]
  Activity: Active
[26]
  Retention_time: 18.2 min
[27]
  Ratio: 10.6
[28]
  Ratio: 20.4

## N[C@@H](CCC(=O)N[C@@H](CSc1ccc([N+](=O)[O-])cc1[N+](=O)[O-])C(=O)NCC(=O)O)C(=O)O
[3]
  Retention_time: 13.8 min

## O=C(c1cccc(Cc2n[nH]c(=O)c3ccccc23)c1)N1CCN(/[N+]([O-])=N/Oc2ccc([N+](=O)[O-])cc2[N+](=O)[O-])CC1
[8]
  t1/2: 11.2 min
[9]
  IC50: 0.123 µM
[10]
  IC50: 6.5 µM
[11]
  IC50: 6.8 µM
[12]
  IC50: 8.1 µM
[13]
  IC50: 5.3 µM
[14]
  IC50: 11.2 µM
[15]
  IC50: 9 µM
[29]
  IC50: 11.4 µM
[16]
  IC50: 7.5 µM
[17]
  IC50: 13.8 µM
[18]
  IC50: 14 µM
[19]
  IC50: 14 µM
[20]
  IC50: 16.8 µM
[21]
  IC50: 19.4 µM
[22]
  IC50: 13.8 µM
[23]
  Activity: Active
[24]
  Activity: Active

## CNc1ccc(C(=O)Oc2cc(O/N=[N+](\[O-])N(C)C)c([N+](=O)[O-])cc2[N+](=O)[O-])cc1
[8]
  t1/2: 2 min
[27]
  Ratio: 5.4
[28]
  Ratio: 3.7

## O=C(c1cccc(Cc2n[nH]c(=O)c3ccccc23)c1)N1CCNCC1
[4]
  IC50: 0.0305 µM
